Experimental data reported in ChEMBL document CHEMBL4732186, “Targeting the transmembrane domain 5 of latent membrane protein 1 using small molecule modulators” (Eur J Med Chem, 2021).

Assays:
Escherichia coli = assay: Antibacterial activity against Escherichia coli FHK12; type: ADME, organism-based
Summary of the method: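 FHK12 E. coli transformed by heat shock (42 °C, 90 s) with the ToxR7-TMD-5 plasmid. Grown in LB with 0.0025% arabinose and 30 µg/mL chloramphenicol plus a range of test-compound concentrations, shaken at 37 °C for 20 h, five replicate cultures. Growth read as OD at 600 nm.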

[1] = Inhibition of recombinant EpsteinBarr virus Transmembrane domain 5 of latent membrane protein 1 transformed into Escherichia coli FHK12 cells assessed as disruption of oligomerization by measuring ToxR transcription activity assay; design: species or system human gammaherpesvirus 4
[2] = Binding affinity to EpsteinBarr virus Transmembrane domain 5 of latent membrane protein 1 assessed as dissociation constant by spectrofluorimetric analysis; design: species or system human gammaherpesvirus 4
human gammaherpesvirus 4 = assay: Potency index, ratio of IC50 of pentamidine to IC50 of compound for inhibition of recombinant EpsteinBarr virus Transmembrane domain 5 of latent membrane protein 1 transformed into FHK12 cells by ToxR assay
Summary of the method: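 ToxR7-TMD-5 plasmid heat-shocked into FHK12 E. coli; cultures in LB with 0.0025% arabinose and 30 µg/mL chloramphenicol with graded compound concentrations, five replicates, shaken 37 °C for 20 h. Cells lysed with Z buffer/SDS, then ONPG (0.4% w/v) added; β-galactosidase followed at 405 nm for 20 min at 28 °C.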

[3] = Apparent permeability in dog MDCK cells measured after 150 mins; type: ADME, cell-based, Canis lupus familiaris
Summary of the method: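 MDCK cells (passage 20-35) seeded at 5×10^4 cells/well on 0.4 µm Transwell inserts and grown 4-5 days to confluence. Monolayers washed with HBSS pH 7.4 and equilibrated 30 min. Compound added apically or basolaterally; receiver side sampled at 150 min, then frozen and lyophilized. TEER checked afterward for monolayer integrity.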

| IC50 (Escherichia coli) | Papp at 2.5 h [3] | Compound | IC50 [1] | Kd [2] | Ratio IC50 (human gammaherpesvirus 4) |
| --- | --- | --- | --- | --- | --- |
| > 200 µM |  | N=C(N)c1ccc(NC(=O)CCC(=O)Nc2ccc(C(=N)N)cc2)cc1 | 112 µM | 13.5 µM |  |
| > 200 µM | 1.07 ×10⁻⁶ cm/s | N=C(N)c1ccc(C(=O)NCCCNC(=O)c2ccc(C(=N)N)cc2)cc1 | > 200 µM |  |  |

The next lines start with the compound.

| Compound | IC50 (Escherichia coli) | Papp at 2.5 h [3] | IC50 [1] | Kd [2] | Ratio IC50 (human gammaherpesvirus 4) |
| --- | --- | --- | --- | --- | --- |
| N=C(N)c1ccc(NC(=O)CCCC(=O)Nc2ccc(C(=N)N)cc2)cc1 | 56.4 µM | 4.28 ×10⁻⁶ cm/s | 0.6 µM | 2.6 µM | 15 |
| N=C(N)c1ccc(NC(=O)CCCCC(=O)Nc2ccc(C(=N)N)cc2)cc1 | > 200 µM |  | 42 µM | 8.9 µM |  |
| N=C(N)c1ccc(NCCCCCNc2ccc(C(=N)N)cc2)cc1 | > 200 µM |  | 31.2 µM | 7.3 µM |  |
